Data from ChEMBL document CHEMBL4715736, “Identification of anticancer agents based on the thieno[2,3-b]pyridine and 1H-pyrazole molecular scaffolds” (2016).

How the values were obtained:
Type in all cases: functional
[1] = test system: OVCAR-4; assay: Growth inhibition of human OVCAR-4 cells incubated for 48 hrs by sulforhodamine B assay
In short: (§1)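 NCI DTP 60-line human tumour panel. Dose-response curves were run only for ligands active in the initial 10 µM screen. GI50 (concentration giving 50% of maximal inhibition of proliferation) and TGI (concentration giving total growth inhibition) were derived from these curves.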

[2] = test system: IGROV-1; assay: Growth inhibition of human IGROV-1 cells assessed as cell growth at 100 uM incubated for 48 hrs by sulforhodamine B assay relative to control; settings: read-out: Activity
[3] = test system: A498; assay: Growth inhibition of human A498 cells incubated for 48 hrs by sulforhodamine B assay
In short: (§2)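 NCI Developmental Therapeutics Program NCI60 panel. Compounds that were active in the 10 µM one-dose screen went on to dose–response testing. Growth at each concentration is expressed relative to untreated control (100%). GI50 (concentration giving 50% of maximal inhibition of proliferation) and TGI (concentration giving total growth inhibition) were derived from the curves.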

[4] = test system: SNB-75; assay: Growth inhibition of human SNB-75 cells assessed as cell growth at 0.01 uM incubated for 48 hrs by sulforhodamine B assay relative to control; settings: read-out: Activity
[5] = test system: SF-295; assay: Growth inhibition of human SF-295 cells assessed as cell growth at 1 uM incubated for 48 hrs by sulforhodamine B assay relative to control; settings: read-out: Activity
[6] = test system: OVCAR-4; assay: Growth inhibition of human OVCAR-4 cells assessed as cell growth at 100 uM incubated for 48 hrs by sulforhodamine B assay relative to control; settings: read-out: Activity
[7] = test system: DU-145; assay: Growth inhibition of human DU-145 cells assessed as cell growth at 100 uM incubated for 48 hrs by sulforhodamine B assay relative to control; settings: read-out: Activity; in short: as §2
[8] = test system: KM12; assay: Growth inhibition of human KM12 cells assessed as cell growth at 0.1 uM incubated for 48 hrs by sulforhodamine B assay relative to control; settings: read-out: Activity
[9] = test system: SNB-19; assay: Growth inhibition of human SNB-19 cells assessed as cell growth at 0.01 uM incubated for 48 hrs by sulforhodamine B assay relative to control; settings: read-out: Activity
[10] = test system: SK-OV-3; assay: Growth inhibition of human SK-OV-3 cells incubated for 48 hrs by sulforhodamine B assay; in short: as §1
[11] = test system: K562; assay: Growth inhibition of human K562 cells assessed as cell growth at 0.1 uM incubated for 48 hrs by sulforhodamine B assay relative to control; settings: read-out: Activity
[12] = test system: OVCAR-4; assay: Growth inhibition of human OVCAR-4 cells assessed as cell growth at 1 uM incubated for 48 hrs by sulforhodamine B assay relative to control; settings: read-out: Activity
[13] = test system: SK-MEL-28; assay: Growth inhibition of human SK-MEL-28 cells incubated for 48 hrs by sulforhodamine B assay; in short: as §1
[14] = test system: SF-268; assay: Growth inhibition of human SF-268 cells assessed as cell growth at 1 uM incubated for 48 hrs by sulforhodamine B assay relative to control; settings: read-out: Activity
[15] = test system: OVCAR-3; assay: Growth inhibition of human OVCAR-3 cells assessed as cell growth at 0.01 uM incubated for 48 hrs by sulforhodamine B assay relative to control; settings: read-out: Activity
[16] = test system: UACC-257; assay: Growth inhibition of human UACC-257 cells assessed as cell growth at 100 uM incubated for 48 hrs by sulforhodamine B assay relative to control; settings: read-out: Activity
[17] = test system: A498; assay: Growth inhibition of human A498 cells assessed as cell growth at 1 uM incubated for 48 hrs by sulforhodamine B assay relative to control; settings: read-out: Activity; in short: as §2
[18] = test system: MDA-MB-231; assay: Growth inhibition of human MDA-MB-231 cells assessed as cell growth at 0.01 uM incubated for 48 hrs by sulforhodamine B assay relative to control; settings: read-out: Activity
[19] = test system: HT-29; assay: Growth inhibition of human HT-29 cells assessed as cell growth at 1 uM incubated for 48 hrs by sulforhodamine B assay relative to control; settings: read-out: Activity
[20] = test system: MDA-MB-231; assay: Growth inhibition of human MDA-MB-231 cells assessed as cell growth at 1 uM incubated for 48 hrs by sulforhodamine B assay relative to control; settings: read-out: Activity
[21] = test system: HT-29; assay: Growth inhibition of human HT-29 cells assessed as cell growth at 100 uM incubated for 48 hrs by sulforhodamine B assay relative to control; settings: read-out: Activity
[22] = test system: SN12C; assay: Growth inhibition of human SN12C cells assessed as cell growth at 100 uM incubated for 48 hrs by sulforhodamine B assay relative to control; settings: read-out: Activity
[23] = test system: NCI-H322M; assay: Growth inhibition of human NCI-H322M cells incubated for 48 hrs by sulforhodamine B assay
In short: (§3)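 NCI60 panel at the NCI Developmental Therapeutics Program. Only compounds active in the 10 µM screen went to dose-response testing. GI50, the concentration giving 50% of maximal inhibition of proliferation, and TGI, the concentration giving total growth inhibition, were derived from the dose-response curves.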

[24] = test system: HOP-92; assay: Growth inhibition of human HOP-92 cells incubated for 48 hrs by sulforhodamine B assay; in short: as §3
[25] = test system: LOX IMVI; assay: Growth inhibition of human LOX IMVI cells assessed as cell growth at 100 uM incubated for 48 hrs by sulforhodamine B assay relative to control; settings: read-out: Activity
[26] = test system: OVCAR-5; assay: Growth inhibition of human OVCAR-5 cells assessed as cell growth at 0.01 uM incubated for 48 hrs by sulforhodamine B assay relative to control; settings: read-out: Activity
[27] = test system: 786-0; assay: Growth inhibition of human 786-0 cells assessed as cell growth at 1 uM incubated for 48 hrs by sulforhodamine B assay relative to control; settings: read-out: Activity; in short: as §2
[28] = test system: HCC 2998; assay: Growth inhibition of human HCC 2998 cells assessed as cell growth at 100 uM incubated for 48 hrs by sulforhodamine B assay relative to control; settings: read-out: Activity; in short: as §2
[29] = test system: NCI-H522; assay: Growth inhibition of human NCI-H522 cells assessed as cell growth at 0.1 uM incubated for 48 hrs by sulforhodamine B assay relative to control; settings: read-out: Activity
[30] = test system: CCRF-CEM; assay: Growth inhibition of human CCRF-CEM cells assessed as cell growth at 0.1 uM incubated for 48 hrs by sulforhodamine B assay relative to control; settings: read-out: Activity; in short: as §2
[31] = test system: OVCAR-8; assay: Growth inhibition of human OVCAR-8 cells assessed as cell growth at 100 uM incubated for 48 hrs by sulforhodamine B assay relative to control; settings: read-out: Activity
[32] = test system: SW-620; assay: Growth inhibition of human SW-620 cells assessed as cell growth at 1 uM incubated for 48 hrs by sulforhodamine B assay relative to control; settings: read-out: Activity
[33] = test system: M14; assay: Growth inhibition of human M14 cells assessed as cell growth at 0.01 uM incubated for 48 hrs by sulforhodamine B assay relative to control; settings: read-out: Activity
[34] = test system: SK-MEL-28; assay: Growth inhibition of human SK-MEL-28 cells assessed as cell growth at 1 uM incubated for 48 hrs by sulforhodamine B assay relative to control; settings: read-out: Activity
[35] = read-out: LC50 (the source's name)

`Cc1cccc(NC(=O)c2sc3nc4c(cc3c2N)C(=O)CCC4)c1` showed a TGI [1] of no less than 100 µM, a CC50 [1, 35] greater than 100 µM and a growth at 100 µM [2] of -4%. The GI50 [3] was 0.139 µM, the TGI [3] was 0.701 µM and the CC50 [3, 35] was greater than 100 µM. It also gave a growth at 0.01 µM [4] of 80%, a growth at 1 µM [5] of 9% and a growth at 100 µM [6] of -56%. The growth at 100 µM [7] was -34%, the growth at 0.1 µM [8] was 65% and the growth at 0.01 µM [9] was 94%. The GI50 [10] was 0.251 µM, the TGI [10] was greater than 100 µM and the CC50 [10, 35] was greater than 100 µM. It also gave a growth at 0.1 µM [11] of 44%, a growth at 1 µM [12] of 44% and a GI50 [13] of 0.0308 µM. It also gave an LC50 [13] greater than 100 µM, a TGI [13] of no less than 100 µM and a growth at 1 µM [14] of 54%. For the same molecule, the growth at 0.01 µM [15] was 98%, the growth at 100 µM [16] was -16% and the growth at 1 µM [17] was -11%. For the same molecule, the growth at 0.01 µM [18] was 99%, the growth at 1 µM [19] was 2% and the growth at 1 µM [20] was 40%. It also gave a growth at 100 µM [21] of 3%, a growth at 100 µM [22] of -33% and a TGI [23] greater than 100 µM. It also gave a CC50 [23, 35] greater than 100 µM, a GI50 [24] of 1 µM and an LC50 (concentration killing 50% of the starting cells) [24] greater than 100 µM. It also gave a TGI [24] of no less than 100 µM, a growth at 100 µM [25] of -75% and a growth at 0.01 µM [26] of 96%. The growth at 1 µM [27] was 30%, the growth at 100 µM [28] was -23% and the growth at 0.1 µM [29] was 51%. It also gave a growth at 0.1 µM [30] of 90%, a growth at 100 µM [31] of -30% and a growth at 1 µM [32] of 19%. For the same molecule, the growth at 0.01 µM [33] was 93% and the growth at 1 µM [34] was 47%.
